According to ChEMBL document CHEMBL5029148, “Discovery of Arylsulfonamides as Dual Orexin Receptor Agonists” (J Med Chem, 2021):
Active and inactive are the calls of the source. The rule behind the calls is not given here.

Legend:
[1] = biological target: T1, Orexin receptor type 2 (Homo sapiens, UniProt O43614); experiment: Agonist activity at human OX2R stably expressed in CHO cells; assay type: functional, cell-based, CHO-RD-HGA16
T1 sequence (O43614 whole entry): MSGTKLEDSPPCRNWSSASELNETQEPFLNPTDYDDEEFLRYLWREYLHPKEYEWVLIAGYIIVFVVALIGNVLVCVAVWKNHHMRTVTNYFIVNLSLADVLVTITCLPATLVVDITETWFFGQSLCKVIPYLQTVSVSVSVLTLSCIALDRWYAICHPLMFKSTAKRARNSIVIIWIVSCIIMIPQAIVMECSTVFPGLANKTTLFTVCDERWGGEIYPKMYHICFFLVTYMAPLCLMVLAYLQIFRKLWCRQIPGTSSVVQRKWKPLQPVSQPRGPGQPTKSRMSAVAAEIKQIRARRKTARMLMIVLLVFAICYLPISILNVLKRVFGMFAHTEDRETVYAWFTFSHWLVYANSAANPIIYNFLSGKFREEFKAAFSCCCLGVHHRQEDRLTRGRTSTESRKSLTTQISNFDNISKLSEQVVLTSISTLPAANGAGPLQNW

[2] = biological target: T2, Orexin/Hypocretin receptor type 1 (Homo sapiens, UniProt O43613); experiment: Agonist activity at human OX1R stably expressed in CHO cells; assay type: functional, cell-based, CHO-RD-HGA16
T2 sequence (O43613 whole entry): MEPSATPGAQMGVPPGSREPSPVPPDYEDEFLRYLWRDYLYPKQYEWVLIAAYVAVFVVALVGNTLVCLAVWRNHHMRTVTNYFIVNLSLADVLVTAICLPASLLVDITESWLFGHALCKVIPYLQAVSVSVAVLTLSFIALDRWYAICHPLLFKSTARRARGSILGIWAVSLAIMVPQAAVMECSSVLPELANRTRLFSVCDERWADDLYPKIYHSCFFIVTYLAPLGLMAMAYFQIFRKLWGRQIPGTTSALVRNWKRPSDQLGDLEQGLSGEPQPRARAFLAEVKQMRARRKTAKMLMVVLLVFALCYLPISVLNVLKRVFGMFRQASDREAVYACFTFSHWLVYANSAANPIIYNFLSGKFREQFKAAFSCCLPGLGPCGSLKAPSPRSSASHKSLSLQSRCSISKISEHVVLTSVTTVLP

[3] = biological target: T1, Orexin receptor type 2; experiment: Agonist activity at human OX2R stably expressed in CHO RD-HGA16 cells assessed as fluorescence changes measured after 30 mins by calcium mobilization assay; assay type: functional, cell-based
[4] = biological target: T2, Orexin/Hypocretin receptor type 1; experiment: Agonist activity at human OX1R stably expressed in CHO RD-HGA16 cells assessed as fluorescence changes measured after 30 mins by calcium mobilization assay; assay type: functional, cell-based
[5] = tested on: Mus musculus; experiment: Sleep modulation activity in mouse assessed as decrease in time spent in non-rapid eye movement sleep during light phase at 30 to 300 nmol, icv measured up to 3 hrs of post injection; assay type: functional, organism-based; conditions: dose 30-300 nmol, time hrs <=3
[6] = tested on: Mus musculus; experiment: Sleep modulation activity in mouse assessed as increase in time spent in wakefulness during light phase at 20 mg/kg, ip measured up to 6 hrs of post injection; assay type: functional, organism-based; conditions: time hrs <=6
[7] = tested on: Mus musculus; experiment: Sleep modulation activity in mouse assessed as increase in time spent in wakefulness during light phase at 30 to 300 nmol, icv measured up to 3 hrs of post injection; assay type: functional, organism-based; conditions: dose 30-300 nmol, time hrs <=3
[8] = tested on: Mus musculus; experiment: Sleep modulation activity in mouse assessed as increase in time spent in wakefulness during light phase at 40 to 60 mg/kg, ip measured up to 3 hrs of post injection; conditions: dose 40-60 mg/kg, time hrs <=3
[9] = tested on: Mus musculus; experiment: Sleep modulation activity in mouse assessed as increase in time spent in rapid eye movement sleep during light phase at 20 mg/kg, ip measured up to 6 hrs of post injection; assay type: functional, organism-based; conditions: time hrs <=6
[10] = tested on: Mus musculus; experiment: Sleep modulation activity in mouse assessed as decrease in time spent in rapid eye movement sleep during light phase at 40 to 60 mg/kg, ip measured up to 3 hrs of post injection; conditions: dose 40-60 mg/kg, time hrs <=3
[11] = tested on: Mus musculus; experiment: Sleep modulation activity in mouse assessed as effect on number of episodes of rapid eye movement sleep at 40 mg/kg, ip measured after 4 hrs post injection; assay type: functional, organism-based
In short: (§1)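 Twelve-month-old mice implanted under ketamine/xylazine with telemetric EEG/EMG electrodes, and allowed 7–10 days or more to recover. They were housed on 12-h light/dark (lights on 06:00) at 21–22°C. Counterbalanced crossover: 40 mg/kg i.p. in 0.3 ml saline or saline, given at ZT 4–4.5, at least 48 h apart. Manual 10-s epoch scoring (wake/NREM/REM) over 0–4 h gave % time, transitions, episode number and duration. Mean ± SEM.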

[12] = tested on: Mus musculus; experiment: Sleep modulation activity in mouse assessed as increase in time spent in wakefulness at 40 mg/kg, ip measured after 4 hrs post injection; assay type: functional, organism-based; in short: as §1
[13] = tested on: Mus musculus; experiment: Sleep modulation activity in mouse assessed as decrease in time spent in rapid eye movement sleep at 40 mg/kg, ip measured after 4 hrs post injection; assay type: functional, organism-based; in short: as §1
[14] = tested on: Mus musculus; experiment: Sleep modulation activity in mouse assessed as reduction in transition between states by measuring stabilization of reduced sleep/wake fragmentation at 40 mg/kg, ip measured after 4 hrs post injection; assay type: functional, organism-based; in short: as §1
[15] = tested on: Mus musculus; experiment: Sleep modulation activity in mouse assessed as reduction in number of episodes of non-rapid eye movement sleep at 40 mg/kg, ip measured after 4 hrs post injection
[16] = tested on: Mus musculus; experiment: Sleep modulation activity in mouse assessed as reduction in number of episodes of wake at 40 mg/kg, ip measured after 4 hrs post injection
[17] = tested on: Mus musculus; experiment: Sleep modulation activity in mouse assessed as decrease in time spent in non-rapid eye movement sleep at 40 mg/kg, ip measured after 4 hrs post injection; assay type: functional, organism-based; in short: as §1

SMILES | EC50 [3] | EC50 [4] | other results
Cc1ccc(Cn2c(=N)n(CC(O)c3ccc(Cl)c(Cl)c3)c3ccccc32)cc1 (stereo not drawn) |  |  | EC50 [1]: > 3.2 µM; EC50 ([2]; read-out: EC50): > 3.2 µM
COC(=O)N1CCC[C@H](NS(C)(=O)=O)[C@@H]1CO[C@H]1CC[C@@H](c2ccccc2)CC1 [DANAVOREXTON] |  |  | EC50 ([2]; read-out: EC50): > 30 µM
COc1ccc(-c2cccc(C(=O)N(C)C)c2)cc1S(=O)(=O)Nc1cccc(CCNC(=O)c2ccccc2-n2nccn2)c1 |  |  | EC50 ([2]; read-out: pEC50 (converted)): < 35.5 µM
COc1ccc(-c2cccc(C(=O)N(C)C)c2)cc1C(=O)Nc1cccc(NCCNC(=O)c2cccc(C)c2)c1 | 1.27 µM | > 10 µM | 
COc1ccc(-c2csc(C(=O)N(C)C)c2)cc1S(=O)(=O)Nc1cccc(NCCNC(=O)c2cccc(C)c2)c1 | 0.166 µM |  | 
COc1ccc(CCC(=O)N(C)C)cc1S(=O)(=O)Nc1cccc(NCCNC(=O)c2cccc(C)c2)c1 | > 10 µM |  | 
COc1ccc(-c2cccc(C(=O)N(C)C)c2)cc1S(=O)(=O)Nc1cccc(N2CCN(C(=O)c3cccc(C)c3)CC2)c1 | > 10 µM | > 10 µM | 
COc1ccc(-c2cccc(C(=O)N(C)Cc3ccccc3)c2)cc1S(=O)(=O)Nc1cccc(NCCNC(=O)c2cccc(C)c2)c1 |  | > 10 µM | 
COc1ccc(-c2cccc(C(=O)N(C)Cc3ccncc3)c2)cc1C(=O)Nc1cccc(NCCNC(=O)c2cccc(C)c2)c1 | 0.863 µM | > 10 µM | 
COc1ccc(-c2cccc(CN(C)C)c2)cc1S(=O)(=O)Nc1cccc(NCCNC(=O)c2ccccc2N(C)C)c1 | 0.56 µM | > 10 µM | 
COc1ccc(-c2cccc(C(=O)N(C)Cc3ccncc3)c2)cc1S(=O)(=O)Nc1cccc(NCCNC(=O)c2cccc(C)c2)c1 |  |  | Activity [11]: inactive; Activity [12]: Active; Activity [13]: Active; Activity [14]: Active; Activity [15]: Active; Activity [16]: Active; Activity [17]: Active
COc1ccc(-c2cccc(C(=O)N(C)c3ccccn3)c2)cc1S(=O)(=O)Nc1cccc(NCCNC(=O)c2cccc(C)c2)c1 |  | > 10 µM | 

Now from value to compound, other results behind:

EC50 [3] | EC50 [4] | SMILES | other results
> 10 µM | > 10 µM | COc1ccc(-c2cccc(C(=O)N(C)C)c2)cc1S(=O)(=O)Nc1cccc(N2CCN(C(=O)c3ccccc3N(C)C)CC2)c1 | 
0.165 µM | 0.824 µM | COc1ccc(-c2cccc(C(=O)N(C)C)c2)cc1S(=O)(=O)Nc1cccc(NCCNC(=O)c2ccccc2N(C)C)c1 | Activity [5]: Active; Activity [6]: inactive; Activity [7]: Active; Activity [8]: Active; Activity [9]: inactive; Activity [10]: Active
> 10 µM |  | COc1ccc(/C=C/C(=O)N(C)C)cc1S(=O)(=O)Nc1cccc(NCCNC(=O)c2cccc(C)c2)c1 | 
 | > 10 µM | COc1ccc(-c2cccc(C(=O)NCCN(C)C)c2)cc1S(=O)(=O)Nc1cccc(NCCNC(=O)c2cccc(C)c2)c1 | 
 | > 10 µM | COc1ccc(-c2cccc(C(=O)NCc3ccccn3)c2)cc1S(=O)(=O)Nc1cccc(NCCNC(=O)c2cccc(C)c2)c1 | 
0.376 µM | 0.666 µM | COc1ccc(-c2cccc(C(=O)N(C)C)c2)cc1S(=O)(=O)Nc1cccc(NCC(C)NC(=O)c2cccc(C)c2)c1 (stereo not drawn) | 
